Source: PubChem
Shown are actives, neighbours in structure and some others; about 3% of the full set was active somewhere.
UCH37 DUB inh: human UCH37 deubiquitinating enzyme inhibition. Q9Y5K5. 330,000 tested, 0.33% active. inhibition, % (no concentration beside the values). purified proteasome/UCH37, Ub-AMC cleavage fluorescence;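 active = mean inhibition over replicate wells above about 20%, limit read from the data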
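Reagent: Ub-AMC substrate; assay system: Proteasome-associated human UCH37 deubiquitinase; controls: no-proteasome and no-compound wells; read-out: % inhibition of Ub-AMC cleavage fluorescence; timing: 30 min preincubation with enzyme, 25 min cleavage at room temperature; signal: AMC fluorescence from Ub-AMC cleavage, excitation 355 nm, emission 460 nm; buffer or medium: Tris-HCl pH 7.4 plus ovalbumin, ATP-MgCl2, DTT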
MEKK2wt PB1 HTS: raises or lowers MEK5 binding to wildtype human MEKK2 PB1 domain; binding response (% of control), % at 10 µM; bead flow cytometry, Alexa488-MEK5 binding to MEKK2 WT; actives lie on both sides; Q9Y2U5; AID 1531; 290,000 tested, 1.1% active; in the data active = binding response below about 67% or above about 130%
Apaf-1 inh: blocks human Apaf-1 apoptosome activity | O14727 | reconstituted apoptosome caspase-3 activity, DEVD-Rh110 fluorescence | inhibition, % at 20 µM | 330,000 tested, 0.71% active; active = inhibition of at least 40% at 20 µM
Target sequence (O14727 whole entry, looked up): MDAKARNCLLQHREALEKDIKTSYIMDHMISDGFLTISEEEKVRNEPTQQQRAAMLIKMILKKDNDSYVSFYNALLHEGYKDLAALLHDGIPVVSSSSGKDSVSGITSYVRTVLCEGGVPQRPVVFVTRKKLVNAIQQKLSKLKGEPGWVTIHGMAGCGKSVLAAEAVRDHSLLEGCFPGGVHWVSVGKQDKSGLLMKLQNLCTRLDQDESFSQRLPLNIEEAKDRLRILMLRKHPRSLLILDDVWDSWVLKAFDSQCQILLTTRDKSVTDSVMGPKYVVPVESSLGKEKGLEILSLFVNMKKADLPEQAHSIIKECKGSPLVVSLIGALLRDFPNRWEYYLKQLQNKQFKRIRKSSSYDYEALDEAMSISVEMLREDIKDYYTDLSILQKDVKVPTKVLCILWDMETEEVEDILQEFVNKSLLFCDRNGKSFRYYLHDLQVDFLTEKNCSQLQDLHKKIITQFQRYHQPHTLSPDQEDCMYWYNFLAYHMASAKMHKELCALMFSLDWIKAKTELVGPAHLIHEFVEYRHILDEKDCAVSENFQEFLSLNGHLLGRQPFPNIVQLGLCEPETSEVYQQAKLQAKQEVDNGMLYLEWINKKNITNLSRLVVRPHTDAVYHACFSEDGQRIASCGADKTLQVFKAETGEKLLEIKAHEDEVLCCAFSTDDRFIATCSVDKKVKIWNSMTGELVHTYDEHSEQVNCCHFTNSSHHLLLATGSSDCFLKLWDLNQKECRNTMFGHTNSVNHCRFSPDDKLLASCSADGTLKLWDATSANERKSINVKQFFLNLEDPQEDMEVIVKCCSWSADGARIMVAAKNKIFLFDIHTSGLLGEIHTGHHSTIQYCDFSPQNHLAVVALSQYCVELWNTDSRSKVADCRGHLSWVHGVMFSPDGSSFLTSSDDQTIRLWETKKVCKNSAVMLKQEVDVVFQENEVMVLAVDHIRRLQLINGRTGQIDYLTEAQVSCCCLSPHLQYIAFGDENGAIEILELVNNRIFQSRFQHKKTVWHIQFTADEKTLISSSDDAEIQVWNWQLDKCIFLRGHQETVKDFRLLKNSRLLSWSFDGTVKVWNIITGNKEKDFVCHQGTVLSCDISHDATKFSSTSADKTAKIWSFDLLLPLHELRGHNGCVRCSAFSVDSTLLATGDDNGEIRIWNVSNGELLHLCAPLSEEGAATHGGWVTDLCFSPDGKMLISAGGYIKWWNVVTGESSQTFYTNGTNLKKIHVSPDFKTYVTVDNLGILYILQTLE
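detection = Rh110 fluorescence intensity | test system = biochemical Apaf-1 apoptosome reconstitution | also added = cytochrome c and DEVD-Rh110 substrate | schedule = 30 min plus 50 min, RT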
MEKK3 PB1 HTS: modulators (inhibitors or enhancers) of MEK5 binding to human MEKK3 PB1 domain; Q99759; binding response (% of control), % at 10 µM; bead-based flow cytometry, Alexa488-MEK5 binding to MEKK3; actives lie on both sides; 0 = blocked by unlabeled MEK5, 100 = vehicle; 290,000 tested, 1.4% active;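 active = binding response more than 3 SD above or below the average of its plate-row segment, actives on both sides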;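 note: Alexa488 bead fluorescence after subtracting the streptavidin-only scavenger bead signal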
UBC13 inh: inhibitors of human UBC13 polyubiquitin chain formation. TR-FRET. 330,000 tested, 0.47% active. P61088. inhibition, % at 20 µM. AID 485273; in the data active = inhibition above about 45%, passing the limit was not always enough
MEKK2 mut-MEK5: signal of MEK5 binding to mutant human MEKK2 PB1 domain; bead flow cytometry, Alexa488-MEK5 binding to MEKK2 mutant; percent response, % at 10 µM; 290,000 tested, 0.35% active; in the data active = percent response above about 24%, passing the limit was not always enough
MEKK2wt confirm: raises or lowers MEK5 binding to wildtype human MEKK2, retest; shares compounds with MEKK3 PB1 HTS; bead flow cytometry, Alexa488-MEK5 binding to MEKK2 WT; actives lie on both sides; binding response (% of control), % at 10 µM; 5,900 tested, 2.4% active; in the data active = binding response below about 16% or above about 210%; inactive = in between
MEKK2mut-MEK5: signal of MEK5 binding to mutant human MEKK2, retest; shares compounds with MEKK3 PB1 HTS; bead flow cytometry, Alexa488-MEK5 binding to MEKK2 mutant; percent response, % at 10 µM; 5,900 tested, 2% active; in the data active = percent response mostly above about 71%, no sharp cut-off; inactive = mostly below about 38%;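 note: higher means compound restores mutant binding toward wildtype level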
MEKK3-MEK5 inh: confirmation of inhibitors of MEK5 binding to human MEKK3 | shares compounds with MEKK3 PB1 HTS | bead flow cytometry, Alexa488-MEK5 binding to MEKK3; hits give low values | binding response (% of control), % at 10 µM | AID 1894 | 5,900 tested, 1.8% active;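 active = binding response below 72% of control, or above a set upper limit, though filed actives all read lower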;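 note: lower values mean stronger disruption of MEK5 binding to MEKK3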
Of the large screens only hits and unclear results are named; the others gave an inactive call (follow-up assays come after a bar, where shown); [ ] = dose if it differs, or a comment.

Cc1ncc(CO)c(/C=N/NC(=O)c2ccccc2Br)c1O	MEKK2wt PB1 HTS 5.0[inhibitor] (no result: UCH37 DUB inh) | MEKK2wt confirm inactive | MEKK2mut-MEK5 inactive | MEKK3-MEK5 inh inactive
Cc1ccc(NC(=O)CSc2nnc(-c3cccnc3)s2)cc1	MEKK3 PB1 HTS 8.0[inhibitor] | MEKK2wt confirm inactive | MEKK2mut-MEK5 inactive | MEKK3-MEK5 inh inactive
O=C(Nc1cc([N+](=O)[O-])ccc1F)C1CC1	MEKK3 PB1 HTS 130.0 | MEKK2wt confirm inactive | MEKK2mut-MEK5 inactive | MEKK3-MEK5 inh inactive
O=C(Nc1ccc(N2CCOCC2)cc1)C1CCCCC1	MEKK3 PB1 HTS 82[inhibitor] | MEKK2wt confirm inactive | MEKK2mut-MEK5 inactive | MEKK3-MEK5 inh inactive
Cn1cccc1/C=C1\SC(=S)N(NC(=O)c2ccccc2O)C1=O	none
O=C(Cc1ccc2cccnc2c1)c1ccc(O)cc1O	MEKK2wt PB1 HTS -1.0[inhibitor], MEKK3 PB1 HTS 2.0[inhibitor] | MEKK2wt confirm inactive | MEKK2mut-MEK5 inactive | MEKK3-MEK5 inh inactive
CSc1nnc(-c2ccco2)n1-c1ccccc1	MEKK3 PB1 HTS 123 | MEKK2wt confirm inactive | MEKK2mut-MEK5 inactive | MEKK3-MEK5 inh inactive
CNC(=O)/C=C/c1cccc(C(F)(F)F)c1	MEKK3 PB1 HTS 73[inhibitor] | MEKK2wt confirm inactive | MEKK2mut-MEK5 inactive | MEKK3-MEK5 inh inactive
COCC(C)NCc1cccc2ccccc12 (centres undefined)	none
O=C(NCCCN1CCOCC1)c1ccco1	none
Cc1nnc2sc(-c3ccc(NC(=O)c4ccc(-c5ccc(Cl)cc5Cl)o4)cc3)nn12	MEKK3 PB1 HTS 77[inhibitor] | MEKK2wt confirm inactive | MEKK2mut-MEK5 inactive | MEKK3-MEK5 inh inactive
Cc1cc(C(=O)Nc2cccc3ncccc23)no1	MEKK3 PB1 HTS 127.0 | MEKK2wt confirm inactive | MEKK2mut-MEK5 inactive | MEKK3-MEK5 inh inactive
O=C(CCN1C(=O)/C(=C/c2ccc(Cl)cc2)SC1=S)NCCCn1ccnc1	none
CNc1nc(-c2c[nH]c3ccccc23)cs1	MEKK2wt PB1 HTS -4.0[inhibitor] | MEKK2wt confirm -5.0[inhibitor] | MEKK2mut-MEK5 inactive | MEKK3-MEK5 inh inactive
Cc1ccc(Cl)cc1N1CCN(C(=O)CSc2ccsc2[N+](=O)[O-])CC1	MEKK3 PB1 HTS 133 | MEKK2wt confirm inactive | MEKK2mut-MEK5 inactive | MEKK3-MEK5 inh inactive
CN(NC(=O)c1ccc(Cl)cc1)c1ncc(C(F)(F)F)cc1Cl	none
CC(=O)NC1=NN(C(C)=O)C2(CCCC2)S1	MEKK3 PB1 HTS 132 | MEKK2wt confirm inactive | MEKK2mut-MEK5 inactive | MEKK3-MEK5 inh inactive
COc1cccc(NC(=O)C2CCCN2C(=O)Nc2ccccc2F)c1 (centres undefined)	MEKK2wt PB1 HTS -2.0[inhibitor], MEKK3 PB1 HTS 1.0[inhibitor] | MEKK2wt confirm inactive | MEKK2mut-MEK5 inactive | MEKK3-MEK5 inh inactive
COCCn1c(N)c(S(=O)(=O)c2cccs2)c2nc3ccccc3nc21	none (no result: MEKK2wt PB1 HTS, MEKK3 PB1 HTS, MEKK2 mut-MEK5)
c1csc(CNc2ccc3c(c2)OCCO3)c1	MEKK3 PB1 HTS 131 (no result: Apaf-1 inh, UBC13 inh) | MEKK2wt confirm inactive | MEKK2mut-MEK5 inactive | MEKK3-MEK5 inh inactive
CCC(NC(=O)NCc1ccccc1)(C(F)(F)F)C(F)(F)F	MEKK3 PB1 HTS 151 | MEKK2wt confirm inactive | MEKK2mut-MEK5 inactive | MEKK3-MEK5 inh inactive
CCOC(CC(=O)NNC(=O)c1c(-c2ccccc2Cl)noc1C)OCC	none
O=C(/C=C/c1cccc([N+](=O)[O-])c1)N1CCN(c2ccc(F)cc2)CC1	MEKK3 PB1 HTS 133 | MEKK2wt confirm inactive | MEKK2mut-MEK5 inactive | MEKK3-MEK5 inh inactive
